“Also recorded” adds a separate entry of the source. Values belong to the molecule of their own block, whether it stands above or below them.
Experiments:
[1] = target: Dyn1 (S. cerevisiae cytoplasmic dynein heavy chain), full length, ZZ-TEV-GFP and HaloTag tagged (S. cerevisiae) (UniProt P36022); assay: single-molecule TIRF fluorescence intensity analysis
Pac11-Myc = assay: Single-molecule Dyn1-Pac11 colocalization assay; assay type: binding, S. cerevisiae; conditions: pH 7.2, motors diluted as for motility assays (∼1 nM)
Method in brief: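 Glass flow chamber from HNO3/NaOH-cleaned coverslip. Sequential steps: Cy5-labelled rabbit anti-Myc diluted 10,000× in 30 mM HEPES, 2 mM MgCl2, 1 mM EGTA, 0.5 mg/ml BSA (pH 7.2), 2 min; blocking buffer with 5 mg/ml BSA and 1 mg/ml β-casein, 5 min; TMR-HaloTag-labelled, TEV-released Dyn1 in blocking buffer, 5 min; second round of antibody, 5 min. Cy5–TMR spot colocalization scored.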

Dyn2 = Dyn2 (Saccharomyces cerevisiae, UniProt Q02647); assay: Western blot of Dyn2 copurifying with Dyn1; assay type: binding, S. cerevisiae; conditions: IgG affinity purification, anti-Dyn2 Western blot, Dyn1 normalized
Method in brief: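 Dyn1 was IgG-bead purified from yeast lysate of WT, dyn2Δ and dyn2Δpac11Δ strains (lysis pH 7.4, 100 μM MgATP, beads 1 h at 4°C) and TEV-released at 16°C for 1 h. Dyn1 was quantified by Krypton-stained SDS–PAGE against BSA standards, then equal Dyn1 amounts were loaded. Blots used rabbit anti-Dyn2 (1:200), anti-Myc for Pac11 (1:2000) and Alexa Fluor 680 anti-rabbit secondary (1:5000).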

microtubules = conditions: full-length dynein, HaloTag-TMR labeled; ref Reck-Peterson et al., 2006; cited from earlier work
[2] = Solubility of Dyn2 constructs on concentration; assay type: physicochemical; conditions: buffer A, pH 6.8; WT 6.0 mg/ml, H58K 10.0 mg/ml, F76K/Y78E 6.0 mg/ml
[3] = target: Dyn2 (S. cerevisiae dynein light chain), wild type, full length (S. cerevisiae, UniProt Q02647 1-92); assay: ITC

- stoichiometry N [1]: 2
Molecule: Dyn1 (S. cerevisiae cytoplasmic dynein heavy chain), full length, ZZ-TEV-GFP and HaloTag tagged, P36022 1-4092

Molecule: Dyn1 purified from dyn2Δ: TMR-labeled Dyn1 purified from VY263 with dyn2Δ
- colocalization of Dyn1 with Pac11-Myc (in words) (Pac11-Myc): did not reveal any associated Pac11; also recorded: do not show significant TMR-Cy5 colocalization
- Dyn2 copurified with Dyn1 (Dyn2): absence of Dyn2

Molecule: Dyn1 purified from dyn2Δpac11Δ
- colocalization of Dyn1 with Pac11-Myc (in words) (Pac11-Myc): did not reveal any associated Pac11; also recorded: do not show significant TMR-Cy5 colocalization
- Dyn2 copurified with Dyn1 (Dyn2): absence of Dyn2

Molecule: Dyn1: full-length dynein labeled at its C-terminus with the HaloTag and covalently bound to tetramethylrhodamine (TMR)
- average run length (microtubules): 1.7 μm

Molecule: Dyn2 F76K/Y78E
- solubility during concentration step [2]: remained soluble

Molecule: Dyn2 H58K
- solubility during concentration step [2]: remained soluble

- Kd [3]: 620 nM
- dH [3]: -5.17 ± 0.139 kcal/mol
- stoichiometry N [3]: 1.05 ± 0.02 sites
Molecule: ITYDKGIQTDQ [Pac11 peptide 2 (second Dyn2-binding site of Pac11, residues 75-85)]
